NR2E3 ag-1: agonists of human nuclear receptor NR2E3 | AID 2300 | actives 0.12% (n = 320,000) | GST-NR2E3/biotin-RetCOR TR-FRET, 1536-well | inhibition of corepressor binding, % at 4.78 µM;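 active = percent inhibition above the cutoff of mean plus 3 SD of all tested compounds, set per screening campaign, cut at about 20% in these data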
Target sequence (Q9Y5X4 whole entry, looked up): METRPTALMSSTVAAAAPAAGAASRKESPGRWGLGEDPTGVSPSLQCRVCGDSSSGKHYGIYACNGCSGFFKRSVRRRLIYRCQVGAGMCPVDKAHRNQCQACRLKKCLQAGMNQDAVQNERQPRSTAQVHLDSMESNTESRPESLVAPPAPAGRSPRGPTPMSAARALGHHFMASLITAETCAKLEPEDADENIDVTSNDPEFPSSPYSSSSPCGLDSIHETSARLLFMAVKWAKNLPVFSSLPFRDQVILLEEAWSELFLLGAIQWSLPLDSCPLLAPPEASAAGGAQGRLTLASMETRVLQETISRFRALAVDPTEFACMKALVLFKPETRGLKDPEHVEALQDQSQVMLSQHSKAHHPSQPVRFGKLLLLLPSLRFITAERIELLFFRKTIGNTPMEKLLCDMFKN
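System: GST-tagged NR2E3 plus biotinylated RetCOR corepressor; Amount: 1.35 nM GST-tagged NR2E3 final; Dosing: single nominal compound dose of 4.8 µM; Schedule: 5 h incubation at 4 °C; Technique: TR-FRET with europium anti-GST and streptavidin-D2, 340 nm excitation; Controls: biotin wells as high control, 0.6% DMSO wells as low control.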
697 NFkB inh: lowers PMA/ionomycin-induced NF-kB signal in 697 B cells; 697 B-cell NF-kB luciferase reporter, 16 h; inhibition, % at 4 µM; actives 0.33% (n = 330,000); in the data active = inhibition above about 35%
Jurkat NFkB inh: inhibitors of the PMA/ionomycin-induced NF-kB reporter in Jurkat cells. AID 435003. inhibition, % at 4 µM. actives 0.53% (n = 330,000). PMA/ionomycin-induced NF-kB luciferase reporter, luminescence; in the data active = inhibition above about 50%
GalR3 antag: antagonists of human GalR3; O60755; actives 0.44% (n = 360,000); inhibition, % at 3 µM; HEK293 GalR3-CNG cAMP membrane potential fluorescence; galR3 body fused to GalR1 C-terminus;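 active = inhibition above the screen-wide average plus 3 SD, cut at about 13% in these data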;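 note: forskolin and galanin both at EC90 stimulate the cells; cAMP rise reported by CNG channel membrane potential dye signal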
Gli-Sufu antag: Gli-Sufu pathway antagonism | inhibition, % at 5 µM | Sufu-KO-LIGHT fibroblasts, Gli luciferase reporter luminescence | actives 0.74% (n = 340,000);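 active = inhibition above about 55%, limit read from the data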
NR2E3 ag-2: activates human NR2E3 receptor | Q9Y5X4 | CHO-S Gal4-NCOR/VP16-NR2E3 two-hybrid, luciferase | inhibition of corepressor binding, % at 3.98 µM | actives 0.35% (n = 360,000);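 active = inhibition above the mean of all tested compounds plus 3 SD, cut at about 70% in these data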;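 note: higher means lower luciferase signal from less NR2E3 corepressor binding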
Jurkat NFkB conf: inhibitors of the PMA/ionomycin-induced NF-kB reporter in Jurkat cells, retest | inhibition, % at 4 µM | actives 27% (n = 2,700) | AID 435020 | Jurkat NF-kB luciferase, 16 h | shares compounds with Jurkat NFkB inh;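 active = inhibition reaching about 45% at 4 µM in either replicate, limit read from the data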
697 NFkB conf: lowers PMA/ionomycin-induced NF-kB signal in 697 B cells; 697 B-cell NF-kB luciferase, 16 h; shares compounds with 697 NFkB inh; AID 449746; inhibition, % at 4 µM; actives 35% (n = 2,000); in the data active = inhibition mostly above about 28%, no sharp cut-off; inactive = mostly below about 22%
Numbers stand for hits; – = inactive; · = no result shown. An excerpt weighted towards active compounds, which were near 1.8% of everything screened.

SMILES	NR2E3 ag-1	697 NFkB inh	Jurkat NFkB inh	GalR3 antag	Gli-Sufu antag	NR2E3 ag-2	Jurkat NFkB conf	697 NFkB conf
COc1ccc2nc(NC(=S)N(C)C)sc2c1	–	–	–	–	–	–	–	–
Cc1ccc(C2=NN3C(C2)c2ccccc2OC32C(=O)Nc3ccccc32)cc1 (configuration not stated)	–	–	–	–	–	–	–	·
Cc1ccccc1OCCCN1CCC(C(O)(c2ccccc2)c2ccccc2)CC1	·	·	·	–	·	·	·	·
Cc1ccc(C(=O)C2=C(O)C(=O)N(Cc3cccnc3)C2c2ccc(Cl)cc2)o1 (configuration not stated)	–	–	–	–	–	–	·	·
Oc1c(N=Nc2ccccc2)sc2ccccc12	–	–	–	–	–	–	–	–
CC[n+]1c(/C=C/c2ccc(OC)c(OC)c2)ccc2ccccc21	–	–	–	–	–	–	–	·
COc1ccc(-c2cc(=O)c3cc(O)ccc3o2)cc1	–	–	–	–	–	–	·	·
Cc1ccc(C(=O)Nc2ccc(Cl)cc2C)c(Cl)c1	–	–	–	–	·	–	–	·
N=c1c2c(-c3ccccc3)c(-c3ccccc3)n(Cc3ccccc3)c2ncn1CCCn1ccnc1	–	37.4	57.7	–	–	–	–	24.1
C=C(C(=O)c1ccccc1)C(C(=C)C(=O)c1ccccc1)c1ccc(OC)cc1	–	–	55.6	–	–	–	–	–
Cc1ccc(/C=N/Nc2ccc(Cl)c(C(=O)O)c2)s1	–	–	–	–	–	–	·	–
CCOc1ccc(N/C=C/C(=O)c2ccccc2)c([N+](=O)[O-])c1	–	–	–	–	–	–	·	–
CC(=O)c1cccc(NC(=O)c2cc(-c3cccs3)on2)c1	–	–	–	–	–	–	·	·
Nc1c2c(nc3sc4c(c13)CCCC4)-c1ccccc1CC2	–	–	–	–	–	–	–	–
CC1CCCN(c2ccc([N+](=O)[O-])cc2C(=O)c2ccccc2)C1 (configuration not stated)	–	35	51	–	–	–	–	30
COc1ccc(-n2c(SCC(=O)Nc3ncc(Cl)cc3Cl)nc3ccccc32)cc1	–	–	–	·	·	·	·	–
CCOC(=O)c1ccccc1NC(=O)COC(=O)CSc1ccccc1	–	–	–	–	–	–	·	·
CCOC(CNC(=O)c1ccc2nc(N3CCC(C)CC3)sc2c1)OCC	–	–	–	–	–	–	·	–
COc1ccc(CNc2ncc(-c3ccc(F)cc3)n2C)c2ccccc12	–	40	71	–	56	–	50	48
CCOc1ccccc1/C=N/NC(=O)c1c(C)nc2ccc(Br)cn12	–	–	–	–	–	–	·	·
Cc1cc(-c2cc(C(=O)NCc3ccccc3)on2)nc(S(C)(=O)=O)n1	–	51.4	52.0	–	–	–	–	41.7
CCCOc1ccccc1/C=C1\SC(N2CCCCC2)=NC1=O	–	–	–	–	–	–	·	–
CC(C)OC(=O)c1sc2nc(-c3ccccc3)ccc2c1N	–	–	–	–	–	–	–	–
c1ccc(-c2cn3ccccc3n2)cc1	·	·	·	–	–	–	·	·
NC(N)=Nc1nc(C2COc3ccccc3O2)cs1 (configuration not stated)	–	–	–	–	–	–	–	·
SMILES	NR2E3 ag-1	697 NFkB inh	Jurkat NFkB inh	GalR3 antag	Gli-Sufu antag	NR2E3 ag-2	Jurkat NFkB conf	697 NFkB conf
O=C(Nc1nccs1)c1ccc2ccccc2c1	–	–	–	–	–	–	–	·
O=C(Nc1nc2ccc(F)cc2s1)c1ccccn1	–	–	96.0	–	–	·	–	–
Cc1c(C(=O)Nc2cccc([N+](=O)[O-])c2)csc1-c1ccccc1	–	–	–	–	–	–	–	–
Cc1cc(NC(=O)COC(=O)c2c(Cl)cccc2Cl)no1	–	–	–	–	–	–	·	–
COc1cccc2c1C(=O)c1c(O)c3c(c(O)c1C2=O)C[C@@](O)(C(=O)CO)C[C@@H]3O[C@H]1C[C@H](N)[C@H](O)[C@H](C)O1	–	94	90	–	–	–	89	77
CCCCCN(C(=O)Cc1c(C)n(CCCCC)c2ccccc12)c1ccc(Oc2cccnc2)c(C)c1	·	·	·	–	·	·	·	·
Cc1ccc(C(=O)C(C)Oc2ccc3ccc(=O)oc3c2)cc1 (configuration not stated)	–	–	–	–	–	–	·	·
Cc1ccnc(NC(=O)Nc2ccc(F)cc2)c1	–	–	–	–	–	–	–	–
O=C(Nc1ccc(C2SCCS2)cc1)c1ccccc1	–	–	–	–	–	–	–	·
Fc1cccc(-c2cc3nc4c(c(NCc5ccco5)n3n2)CCCC4)c1	–	–	–	–	–	–	–	–
C#CC(=O)N(c1ccc(OC)c(OC)c1)C(C(=O)NC1CCCC1)c1cccs1 (configuration not stated)	–	100.6	100.0	–	70.1	–	85.2	101.8
CSc1ccc(NC(=O)Nc2cc(C)ccn2)cc1	–	–	–	–	–	–	–	–
O=C(COc1ccc2ccccc2c1)NNC(=O)Cc1ccccc1	–	·	·	–	–	–	·	·
Cc1cnc(C(=O)OC(C)C(=O)Nc2ccccc2-c2ccccc2)cn1 (configuration not stated)	–	–	–	–	–	–	·	·
O=S(=O)(Nc1cccc(-c2ccc3nncn3n2)c1)c1cccc(F)c1	–	–	–	–	–	–	·	·
O=C(Nc1ccc(Cl)cc1Cl)c1cc2ccccc2o1	–	–	–	–	–	–	–	·
CC(=O)CSc1nc2cc3c(cc2cc1C#N)OCCO3	–	–	–	–	–	–	–	–
OC(c1ccccc1)(c1ccccc1)C1CCN(CCCOc2ccc(-c3cncnc3)cc2)CC1	·	·	·	–	·	·	·	·
Fc1cccc(/C=N/Nc2ccc3ccccc3n2)c1	–	–	–	–	–	–	·	–
CC1=NOC(=O)/C1=C/c1ccc(N(C)C)cc1	–	–	–	–	–	·	·	·
S=C(c1ccc(-c2ccc(Cl)cc2)o1)N1CCCCC1	–	–	–	–	–	–	–	·
Cc1ccc(-c2cc3onc(-c4ccccc4)c3c(=O)n2C)cc1	–	–	–	–	–	–	·	–
C=CCCC1CN(Cc2ccc(OC)cc2)S(=O)(=O)c2c(cccc2N(C)S(=O)(=O)c2ccc(C)cc2)O1 (configuration not stated)	·	·	·	–	·	·	·	·
c1ccc(-c2csc(Nc3ccc4c(c3)OCCO4)n2)cc1	–	–	–	–	–	–	–	–
COc1cccc(C(N)c2nc(-c3csc4ccccc34)cs2)c1 (configuration not stated)	·	·	·	·	·	–	·	·
Cc1cc(C)n(CCNC(=O)c2cc(COc3ccc4ncccc4c3)on2)n1	–	–	–	–	–	–	·	·
Cc1nc(NC(=O)CN2CC(C)OC(C)C2)sc1C(=O)N(C)C (configuration not stated)	–	–	–	–	–	–	·	·
O=C(Nc1ccc(Cl)c(Cl)c1)c1ccc2c(c1)OCO2	–	–	–	–	–	–	–	–
